From ChEMBL document CHEMBL4130483, “Leishmanicidal and cytotoxic activity of hederagenin-bistriazolyl derivatives” (Eur J Med Chem, 2017)
Calls of active or inactive are those of the source.

Key:
FaDu = test: Cytotoxicity against human FADU cells assessed as reduction in cell viability incubated fro 96 hrs by SRB assay; assay type: functional, cell-based
A2780 [1] = test: Cytotoxicity against human A2780 cells assessed as reduction in cell viability incubated fro 96 hrs by SRB assay; assay type: functional, cell-based; conditions: A2780, 96 h
Method in brief: (§1)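 Sulforhodamine B photometric assay after 96 h treatment. Monolayers were grown in RPMI 1640 with L-glutamine, 10% heat-inactivated FBS and penicillin/streptomycin at 37 °C in humidified 5% CO2. Cut-off was 30 μM, or 60 μM for the parent. EC50 was averaged from at least three independent experiments, each in four replicates. Betulinic acid was the positive standard.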

HT-29 [2] = test: Cytotoxicity against human HT-29 cells assessed as reduction in cell viability incubated fro 96 hrs by SRB assay; assay type: functional, cell-based; conditions: HT-29, 96 h; method in brief: as §1
A-375 = test: Cytotoxicity against human A375 cells assessed as reduction in cell viability incubated fro 96 hrs by SRB assay; assay type: functional, cell-based; conditions: A-375, 96 h; method in brief: as §1
SW-1736 = test: Cytotoxicity against human SW1736 cells assessed as reduction in cell viability incubated fro 96 hrs by SRB assay; assay type: functional, cell-based; conditions: SW-1736, 96 h; method in brief: as §1
Leishmania infantum [3] = test: Antileishmanial activity against Leishmania infantum MHOM/BR/70/BH46 intracellular amastigotes infected in canine DH82 cells assessed as as inhibition of cell growth at 1000 uM incubated for 48 hrs by ELISA method; assay type: functional; conditions: MHOM/BR/70/BH46, DH82, 48 h, read-out: GI
Leishmania infantum [4] = test: Antileishmanial activity against Leishmania infantum MHOM/BR/70/BH46 intracellular amastigotes infected in canine DH82 cells assessed as as inhibition of cell growth incubated for 48 hrs by ELISA method; assay type: functional, organism-based; conditions: MHOM/BR/70/BH46, DH82, 48 h
Method in brief: (§2)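 L. infantum BH46 intracellular amastigotes. Phase II testing at 0.1, 1.0, 10 and 100 μM. IC50 is the concentration inhibiting in vitro growth by 50%, taken from dose-response curves (log concentration vs inhibition) run in four replicates. Potassium antimonyl tartrate trihydrate served as positive control.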

[5] = Cytotoxicity in dog DH82 cells assessed as reduction in cell viability incubated for 48 hrs by MTT assay; assay type: cell-based, Canis lupus familiaris
Method in brief: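 DH82 canine macrophage viability was monitored microscopically and by MTT colorimetric assay. CC50 is the concentration cytotoxic to 50% of DH82 cells. Potassium antimonyl tartrate trihydrate was the positive control.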

[6] = Selectivity index, ratio of CC50 for dog DH82 cells to IC50 for antileishmanial activity against Leishmania infantum MHOM/BR/70/BH46 intracellular amastigotes infected in canine DH82 cells; assay type: toxicity, cell-based; conditions: read-out: Ratio CC50/IC50
Method in brief: (§3)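 SI = CC50 in DH82 macrophages (MTT) divided by IC50 against intracellular L. infantum BH46 amastigotes.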

[7] = Cytotoxicity in African green monkey BGM cells assessed as reduction in cell viability incubated for 48 hrs by MTT assay; assay type: cell-based; conditions: chlorocebus aethiops
Method in brief: (§4)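 MTT colorimetric assay with microscopic monitoring. CC50 is the concentration cytotoxic to 50% of BGM or HepG2 cells. Potassium antimonyl tartrate trihydrate was the positive control.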

[8] = Selectivity index, ratio of CC50 for African green monkey BGM cells to IC50 for antileishmanial activity against Leishmania infantum MHOM/BR/70/BH46 intracellular amastigotes infected in canine DH82 cells; assay type: toxicity, cell-based; conditions: read-out: Ratio CC50/IC50
Method in brief: (§5)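 SI = CC50 in BGM or HepG2 cells (MTT) divided by the intracellular amastigote IC50.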

[9] = Cytotoxicity in human HepG2 cells assessed as reduction in cell viability incubated for 48 hrs by MTT assay; assay type: cell-based; method in brief: as §4
[10] = Selectivity index, ratio of CC50 for human HepG2 cells to IC50 for antileishmanial activity against Leishmania infantum MHOM/BR/70/BH46 intracellular amastigotes infected in canine DH82 cells; assay type: toxicity, cell-based; conditions: read-out: Ratio CC50/IC50; method in brief: as §5
518A2 = test: Cytotoxicity against human 518A2 cells; assay type: functional, cell-based
A2780 [11] = test: Cytotoxicity against human A2780 cells; assay type: functional, cell-based
HT-29 [12] = test: Cytotoxicity against human HT-29 cells; assay type: functional, cell-based
MCF7 = test: Cytotoxicity against human MCF7 cells; assay type: functional, cell-based
A549 = test: Cytotoxicity against human A549 cells; assay type: functional, cell-based
8505C = test: Cytotoxicity against human 8505C cells; assay type: functional, cell-based
Leishmania infantum [13] = test: Antiparasitic activity against Leishmania infantum; assay type: functional, organism-based
[14] = Ratio of selectivity index of test compound to potassium antimonyl tartrate by measuring ratio of CC50 for dog DH82 cells to IC50 for antileishmanial activity against Leishmania infantum MHOM/BR/70/BH46 intracellular amastigotes infected in canine DH82 cells; assay type: toxicity, cell-based
[15] = Ratio of selectivity index of test compound to hederagenin by measuring ratio of CC50 for dog DH82 cells to IC50 for antileishmanial activity against Leishmania infantum MHOM/BR/70/BH46 intracellular amastigotes infected in canine DH82 cells; assay type: toxicity, cell-based
Leishmania infantum [16] = test: Antileishmanial activity against Leishmania infantum MHOM/BR/70/BH46 intracellular amastigotes infected in canine DH82 cells assessed as as inhibition of cell growth; assay type: functional, organism-based; conditions: MHOM/BR/70/BH46, DH82; method in brief: as §2
[17] = Selectivity index, ratio of CC50 for dog DH82 cells to IC50 for Leishmania infantum MHOM/BR/70/BH46 intracellular amastigotes infected in canine DH82 cells; assay type: toxicity, cell-based; method in brief: as §3
HT-29 [18] = test: Induction of cell morphology changes in human HT-29 cells at 15 uM incubated for 24 hrs by AO/PI staining based fluorescence microscopy; assay type: functional
Method in brief: (§6)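 HT29 cells were treated for 24 h, then stained with acridine orange and propidium iodide. Morphology and membrane permeability were assessed by fluorescence microscopy against an untreated control.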

HT-29 [19] = test: Induction of cell membrane permeability changes in human HT-29 cells at 15 uM incubated for 24 hrs by AO/PI staining based fluorescence microscopy; assay type: functional; method in brief: as §6

| Compound | EC50 (FaDu) | EC50 (A2780 [1]) | EC50 (HT-29 [2]) | EC50 (A-375) | EC50 (SW-1736) | inhibition of growth at 1000 µM (Leishmania infantum [3]) | IC50 (Leishmania infantum [4]) | CC50 at 48 h [5] | selectivity ratio [6] | CC50 at 48 h [7] | selectivity ratio [8] | CC50 at 48 h [9] | selectivity ratio [10] | EC50 (518A2) | EC50 (A2780 [11]) | EC50 (HT-29 [12]) | EC50 (MCF7) | EC50 (A549) | EC50 (8505C) | also measured |
| --- | --- | --- | --- | --- | --- | --- | --- | --- | --- | --- | --- | --- | --- | --- | --- | --- | --- | --- | --- | --- |
| CC1(C)CC[C@]2(C(=O)OCc3cn(Cc4ccc(F)cc4F)nn3)CC[C@]3(C)C(=CC[C@@H]4[C@@]5(C)CC[C@H](O)[C@@](C)(COCc6cn(Cc7ccc(F)cc7F)nn6)[C@@H]5CC[C@]43C)[C@@H]2C1 | > 30 µM | > 30 µM | > 30 µM | > 30 µM | > 30 µM | 52.4% | 155 µM | 140 µM | 0.9 | 99.7 µM | 0.6 | 105 µM | 0.7 |  |  |  |  |  |  |  |
| CC1(C)CC[C@]2(C(=O)OCc3cn(Cc4cccc(Cl)c4)nn3)CC[C@]3(C)C(=CC[C@@H]4[C@@]5(C)CC[C@H](O)[C@@](C)(CO)[C@@H]5CC[C@]43C)[C@@H]2C1 |  |  |  |  |  |  |  |  |  |  |  |  |  | 3 to 4.1 µM | 3 to 4.1 µM | 3 to 4.1 µM | 3 to 4.1 µM | 3 to 4.1 µM | 3 to 4.1 µM |  |
| CC1(C)CC[C@]2(C(=O)OCc3cn(Cc4cccc(Br)c4)nn3)CC[C@]3(C)C(=CC[C@@H]4[C@@]5(C)CC[C@H](O)[C@@](C)(CO)[C@@H]5CC[C@]43C)[C@@H]2C1 |  |  |  |  |  |  |  |  |  |  |  |  |  | 3 to 4.1 µM | 3 to 4.1 µM | 3 to 4.1 µM | 3 to 4.1 µM | 3 to 4.1 µM | 3 to 4.1 µM | IC50 (Leishmania infantum [13]): 32 to 34 µM |
| Cc1ccc(C(=O)Cn2cc(COC[C@@]3(C)[C@@H]4CC[C@]5(C)[C@H](CC=C6[C@@H]7CC(C)(C)CC[C@]7(C(=O)OCc7cn(CC(=O)c8ccc(C)cc8)nn7)CC[C@]65C)[C@@]4(C)CC[C@@H]3O)nn2)cc1 | > 30 µM | > 30 µM | > 30 µM | > 30 µM | > 30 µM | 63.7% | 7.4 µM | > 1000 µM | > 135 | > 1000 µM | > 135 | > 1000 µM | > 135 |  |  |  |  |  |  | Ratio [14]: 10; Ratio [15]: 14 |
| CC1(C)CC[C@]2(C(=O)OCc3cn(Cc4ccccc4F)nn3)CC[C@]3(C)C(=CC[C@@H]4[C@@]5(C)CC[C@H](O)[C@@](C)(COCc6cn(Cc7ccccc7F)nn6)[C@@H]5CC[C@]43C)[C@@H]2C1 | > 30 µM | 21.6 µM | 16.3 µM | 28.5 µM | > 30 µM | 65% | 5.6 µM | > 1000 µM | > 178 | > 1000 µM | > 178 | > 1000 µM | > 178 |  |  |  |  |  |  | Ratio [14]: 1780; Ratio [15]: 8; IC50 (Leishmania infantum [16]): 5.6 µM; selectivity ratio [17]: > 178 |
| CC1(C)CC[C@]2(C(=O)OCc3cn(Cc4ccc([N+](=O)[O-])cc4)nn3)CC[C@]3(C)C(=CC[C@@H]4[C@@]5(C)CC[C@H](O)[C@@](C)(COCc6cn(Cc7ccc([N+](=O)[O-])cc7)nn6)[C@@H]5CC[C@]43C)[C@@H]2C1 | > 30 µM | > 30 µM | > 30 µM | > 30 µM | > 30 µM | 58.6% | 25.9 µM | > 1000 µM | > 38 | > 1000 µM | > 38 | > 1000 µM | > 38 |  |  |  |  |  |  |  |
| CC1(C)CC[C@]2(C(=O)OCc3cn(Cc4cccc([N+](=O)[O-])c4)nn3)CC[C@]3(C)C(=CC[C@@H]4[C@@]5(C)CC[C@H](O)[C@@](C)(CO)[C@@H]5CC[C@]43C)[C@@H]2C1 |  |  |  |  |  |  |  |  |  |  |  |  |  | 3 to 4.1 µM | 3 to 4.1 µM | 3 to 4.1 µM | 3 to 4.1 µM | 3 to 4.1 µM | 3 to 4.1 µM |  |
| CC1(C)CC[C@]2(C(=O)OCc3cn(CC(=O)c4ccc(C#N)cc4)nn3)CC[C@]3(C)C(=CC[C@@H]4[C@@]5(C)CC[C@H](O)[C@@](C)(COCc6cn(CC(=O)c7ccc(C#N)cc7)nn6)[C@@H]5CC[C@]43C)[C@@H]2C1 | 12.1 µM | 11.2 µM | 7.4 µM | 10.6 µM | 11.9 µM | 8.8% |  |  |  |  |  |  |  |  |  |  |  |  |  | Activity (HT-29 [18]): inactive; Activity (HT-29 [19]): inactive |
| C#CCOC[C@@]1(C)[C@@H]2CC[C@]3(C)[C@H](CC=C4[C@@H]5CC(C)(C)CC[C@]5(C(=O)OCC#C)CC[C@]43C)[C@@]2(C)CC[C@@H]1O |  |  |  |  |  | 77.2% | 28.8 µM | 259 µM | 9 | 99 µM | 3.5 | 104 µM | 3.7 |  |  |  |  |  |  |  |
